The results in this text go back to ChEMBL document CHEMBL1208718, “Rational design of a novel peripherally-restricted, orally active CB(1) cannabinoid antagonist containing a 2,3-diarylpyrrole motif” (Bioorg Med Chem Lett, 2010).

Data set [1] has as its target Cannabinoid receptor 1 (Rattus norvegicus, UniProt P20272). In words: Binding affinity to CB1 receptor in rat brain synaptosomal membranes. It is filed as cell membranes.
Data set [2] deals with T1, Cannabinoid receptor 2 (Rattus norvegicus) (UniProt Q9QZN9).
T1 sequence (whole entry): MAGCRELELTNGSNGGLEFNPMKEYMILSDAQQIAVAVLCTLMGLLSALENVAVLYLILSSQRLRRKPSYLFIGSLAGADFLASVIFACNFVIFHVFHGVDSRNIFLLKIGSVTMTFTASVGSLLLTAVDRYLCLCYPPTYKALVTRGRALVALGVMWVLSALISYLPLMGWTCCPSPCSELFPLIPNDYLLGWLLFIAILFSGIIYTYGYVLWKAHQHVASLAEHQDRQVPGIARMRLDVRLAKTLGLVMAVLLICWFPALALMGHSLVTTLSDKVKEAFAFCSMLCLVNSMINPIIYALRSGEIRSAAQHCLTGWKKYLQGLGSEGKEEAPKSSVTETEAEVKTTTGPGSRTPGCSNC
In words: Binding affinity to CB2 receptor in rat spleen homogenates at 1 uM. It is filed as tissue-based.

The subject of data set [3] is Mus musculus. Briefly: Ex vivo displacement of [3H]CP-55940 from mouse brain homogenates without cerebellum at 10 mg/kg, iv after 30 mins. It is filed as functional. The method in brief: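 Mice dosed iv at 10 mg/kg and killed by decapitation 30 min later. Brain homogenized without cerebellum, and inhibition of [3H]-CP55940 binding measured in the homogenate.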
For orientation: In a radioligand displacement assay an active substance lowers the binding of a labelled ligand.

Data set [4] relates to Mus musculus. In words: Reversal of CP-55940-induced hypothermia in po dosed mouse at 30 mg/kg, po. It is filed as functional. In short, it runs like this: (§1)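 Mice dosed orally with antagonist, then challenged with CP55940 0.3 mg/kg ip to induce hypothermia. Reversal scored as DE50 (mg/kg po) or as % reversal at a single oral dose.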
In data set [5] the test system is Mus musculus. Briefly: Reversal of CP-55940-induced inhibition of intestinal transit in mouse at 10 mg/kg, po. Format: functional. Further details: scale not given: the % may be the effect or the level left. In short, it runs like this:
(§2)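 Mice dosed orally with antagonist, then given CP55940 0.15 mg/kg ip to inhibit intestinal transit. Reversal scored as DE50 (mg/kg po) or as % reversal at a single oral dose.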

Data set [6] relates to Mus musculus. In words: Reversal of CP-55940-induced inhibition of intestinal transit in po dosed mouse. It is filed as functional. In short, it runs like this: as §2
Data set [7] deals with Mus musculus. In words: Reversal of CP-55940-induced hypothermia in po dosed mouse. Format: functional. The method in brief:
as §1

Data set [8] can be described thus: Metabolic stability in mouse liver microsomes at 5 uM after 10 mins by HPLC analysis in presence of NADPH. It is filed as ADME, Microsome. The method in brief:
(§3)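 Hepatic microsomal fractions from mouse, rat and human were used at 1 mg/mL microsomal protein, with 10 min incubation of substrate.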
(In general: Microsomes from liver hold many membrane-bound enzymes, among them those of drug oxidation.)

Data set [9] relates to Liver microsomes. Briefly: Metabolic stability in rat liver microsomes at 5 uM after 10 mins by HPLC analysis in presence of NADPH. It is filed as ADME, Microsome. The method in brief: as §3
A short description of data set [10]: Oral bioavailability in Swiss CD1 mouse at 10 mg/kg. The settings on record: in vivo.
In data set [11] the target is T2, Cannabinoid receptor 1 (Homo sapiens, UniProt P21554). Briefly: Antagonist activity at CB1 receptor in forskolin-stimulated human U373-MG cells assessed as inhibition of CP-55940-induced cAMP accumulation. Format: functional, cell-based, U-373MG ATCC. In short, it runs like this:
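Human U373-MG cells; forskolin-stimulated cAMP accumulation was inhibited with CP55940, and the antagonist was tested over a range of concentrations for reversal of that inhibition. The EC50 was derived from the concentration–response.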

Data set [12] is described as follows: Cmax in Swiss CD1 mouse at 10 mg/kg, po after 2 hrs. On the set-up: dose 10 mg/kg, route oral. To be noted: in vivo. Format: ADME, organism-based. The method in brief: (§4)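 Male Swiss CD1 mice received a single oral 10 mg/kg dose. Drug levels were measured in plasma (ng/mL) and brain (ng/g tissue) over 24 h.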
Data set [13] relates to Liver microsomes. Briefly: Metabolic stability in human liver microsomes at 5 uM after 10 mins by HPLC analysis in presence of NADPH. It is filed as ADME, Microsome. In short, it runs like this:
as §3

In data set [14] the target is T2, Cannabinoid receptor 1. Briefly: Inhibition of human recombinant CB1 receptor expressed in CHO cells. It is filed as cell-based.
A short description of data set [15]: AUC (0 to 24 hrs) ratio in brain to plasma of Swiss CD1 mouse at 10 mg/kg, po. It is filed as ADME, organism-based. On the set-up: dose 10 mg/kg, route oral.
A short description of data set [16]: Drug level in Swiss CD1 mouse brain assessed per gram of tissue at 10 mg/kg, po after 6 hrs. The settings on record: read-out: Drug uptake. On the set-up: dose 10 mg/kg, route oral. It is filed as ADME, organism-based. In short, it runs like this:
as §4

Sequence of Cannabinoid receptor 1 (Rattus norvegicus, UniProt P20272) (P20272 whole entry): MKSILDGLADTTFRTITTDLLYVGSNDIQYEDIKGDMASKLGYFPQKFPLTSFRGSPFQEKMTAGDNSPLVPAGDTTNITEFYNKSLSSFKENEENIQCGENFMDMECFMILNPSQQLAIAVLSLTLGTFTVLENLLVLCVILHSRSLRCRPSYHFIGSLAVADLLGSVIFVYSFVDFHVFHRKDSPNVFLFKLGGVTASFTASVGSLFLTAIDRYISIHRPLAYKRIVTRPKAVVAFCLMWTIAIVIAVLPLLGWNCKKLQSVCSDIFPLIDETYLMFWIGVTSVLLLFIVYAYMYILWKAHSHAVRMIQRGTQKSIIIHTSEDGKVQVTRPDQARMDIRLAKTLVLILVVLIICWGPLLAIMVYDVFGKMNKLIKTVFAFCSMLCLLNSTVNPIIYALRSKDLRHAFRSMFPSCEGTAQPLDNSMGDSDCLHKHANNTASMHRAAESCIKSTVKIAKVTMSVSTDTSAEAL
T2 sequence (P21554 whole entry): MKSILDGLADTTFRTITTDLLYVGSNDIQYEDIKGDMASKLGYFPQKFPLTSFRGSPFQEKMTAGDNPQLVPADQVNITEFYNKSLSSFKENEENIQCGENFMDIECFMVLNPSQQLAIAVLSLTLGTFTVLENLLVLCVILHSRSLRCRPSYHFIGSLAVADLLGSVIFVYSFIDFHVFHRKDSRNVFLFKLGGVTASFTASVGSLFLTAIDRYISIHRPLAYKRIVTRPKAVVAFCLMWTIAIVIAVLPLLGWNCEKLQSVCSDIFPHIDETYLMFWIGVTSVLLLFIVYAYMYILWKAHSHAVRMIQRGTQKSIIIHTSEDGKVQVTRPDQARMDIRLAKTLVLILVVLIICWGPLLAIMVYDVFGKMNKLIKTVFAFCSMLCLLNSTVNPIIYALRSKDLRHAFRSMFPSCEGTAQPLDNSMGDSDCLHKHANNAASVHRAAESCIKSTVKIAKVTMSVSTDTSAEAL

Turning to `NC(=O)C1(N2CCCCC2)CCN(C(=O)c2cc(-c3ccc(Cl)cc3Cl)c(-c3ccc(Cl)cc3)n2CCC(=O)O)CC1`, the half-inhibitory concentration (IC50) on Cannabinoid receptor 1 [1] was found to be 180 nM. In data set [2], the inhibition is 14%.
In turn, `CS(=O)(=O)NCCCn1c(C(=O)N2CCC(C(N)=O)(N3CCCCC3)CC2)cc(-c2ccc(Cl)cc2Cl)c1-c1ccc(Cl)cc1` had an IC50 on Cannabinoid receptor 1 [1] of 1.4 nM. In addition, 10 mg/kg produced 18% inhibition in vivo in the data set on Mus musculus [3]. In data set [2], this compound yielded an inhibition of 16%. The Activity in the data set on Mus musculus [4] came out at 1%; in the data set on Mus musculus [5] it was 51%.
Regarding `CS(=O)(=O)CCn1c(C(=O)N2CCC(C(N)=O)(N3CCCCC3)CC2)cc(-c2ccc(Cl)cc2Cl)c1-c1ccc(Cl)cc1`, the 50% inhibitory concentration (IC50) at Cannabinoid receptor 1 [1] is 0.4 nM. Further, the inhibition in vivo at 10 mg/kg with Mus musculus [3] stood at 19%. Further, the inhibition in data set [2] is 26%.
The matching figures for `N#CCCn1c(C(=O)N2CCC(C(N)=O)(N3CCCCC3)CC2)cc(-c2ccc(Cl)cc2Cl)c1-c1ccc(Cl)cc1`: 8 nM, 39% and 18%.
For `CC(C)(CCCn1c(C(=O)N2CCC(C(N)=O)(N3CCCCC3)CC2)cc(-c2ccc(Cl)cc2Cl)c1-c1ccc(Cl)cc1)C(=O)O`, on Cannabinoid receptor 1 [1], the IC50 came to 160 nM. This compound also gave an inhibition in data set [2] of 52%.
Compound `Cc1c(C(=O)NN2CCCCC2)nn(-c2ccc(Cl)cc2Cl)c1-c1ccc(Cl)cc1` [RIMONABANT] had an inhibition in vivo at 10 mg/kg with Mus musculus [3] of 100%. Also, the ED50 in the data set with Mus musculus [6] was 1 mg/kg; in the data set with Mus musculus [7] it was 0.6 mg/kg. Moreover, the inhibition in data set [2] was 66%.
`Cn1c(C(=O)N2CCC(C(N)=O)(c3ccccc3)CC2)cc(-c2ccc(Cl)cc2Cl)c1-c1ccc(Cl)cc1`: the IC50 on Cannabinoid receptor 1 [1] was 0.7 nM. This compound had an inhibition in vivo at 10 mg/kg in the data set on Mus musculus [3] of 86%. In data set [2], this compound yielded an inhibition of 17%.
For the compound `Cn1c(C(=O)N2CCC(C(N)=O)(N3CCOCC3)CC2)cc(-c2ccc(Cl)cc2Cl)c1-c1ccc(Cl)cc1`, the 50% inhibitory concentration (IC50) at Cannabinoid receptor 1 [1] turned out to be 34 nM. Also, in the data set with Mus musculus [3], at 10 mg/kg the inhibition in vivo was 32%. Also, the inhibition in [2] was found to be 42%.
With `Cn1c(C(=O)N2CCC(C(N)=O)(N3CCCCC3)CC2)cc(-c2ccc(Cl)cc2Cl)c1-c1ccc(Cl)cc1`, the IC50 at Cannabinoid receptor 1 [1] worked out at 0.2 nM. Moreover, the inhibition in vivo at 10 mg/kg in the data set on Mus musculus [3] stood at 96%. The inhibition in data set [2] stood at 48%.
On to `CC1(C)CCN(C2(C(N)=O)CCN(C(=O)c3cc(-c4ccc(Cl)cc4Cl)c(-c4ccc(Cl)cc4)n3CCCNS(C)(=O)=O)CC2)CC1`, for which the IC50 at Cannabinoid receptor 1 [1] amounted to 4.3 nM. The compound further displayed an inhibition in vivo at 10 mg/kg in the data set on Mus musculus [3] of 33%. Moreover, the ED50 in the data set with Mus musculus [6] turned out to be 4.1 mg/kg. This compound also had an inhibition in data set [2] of 27%. Besides, the Activity with Mus musculus [4] was 0%.
For the compound `CS(=O)(=O)NCCCn1c(C(=O)N2CCC(C(N)=O)(N3CCC(F)(F)CC3)CC2)cc(-c2ccc(Cl)cc2Cl)c1-c1ccc(Cl)cc1`, the values for the IC50 on Cannabinoid receptor 1 [1] and on Cannabinoid receptor 1 [14] were 1 nM and 1.4 nM, respectively. 10 mg/kg produced 28% inhibition in vivo with Mus musculus [3]. For the same compound, the Stability entry (in data set [8]; in the data set with Liver microsomes [9]; with Liver microsomes [13]) was “Stable” each time. In the data set on Mus musculus [6], the median effective dose (ED50) came to 2.4 mg/kg. The inhibition in [2] was 39%. Moreover, the Activity with Mus musculus [4] was found to be 0%. Further, the bioavailability in data set [10] is 37%. Also, the EC50 at Cannabinoid receptor 1 [11] is 15 nM. In [12], the highest concentration (Cmax) turned out to be 570 ng/mL. Also, in data set [15], the Kp was 0.01. The concentration at 6 h in data set [16] came to 6.4 ng/g.

The term IC50 denotes the concentration that inhibits the measured activity by half. As usually defined, the inhibition is the change of the read-out against control, counted positive when it falls. In general, inhibition in vivo refers to the share of the control response that was lost under treatment. One may read the ED50 as the dose that gives a 50% effect, or the effect in half of the subjects. As usually defined, the bioavailability is dose-corrected exposure relative to a reference, in per cent. The term EC50 denotes the concentration needed to bring the measured effect to its halfway point. As usually defined, the Cmax is the highest concentration seen after dosing. As usually defined, the Kp is tissue or fluid exposure divided by exposure in the circulation.
